The record followed here is ChEMBL document CHEMBL4699493, “Development of Bis-cyclic Imidazolidine-4-one Derivatives as Potent Antibacterial Agents” (J Med Chem, 2020).

Series [1] is described as follows: Hemolytic activity against mouse RBC measured after 1 hr by microplate reader analysis. The series is classed as ADME, cell-based, Erythrocyte. The conditions noted are these: mouse red blood cells (erythrocytes). Put shortly: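 Mouse red blood cells collected by centrifugation (500–700g, 10 min), washed three times in PBS, and diluted 20-fold in PBS. Mixed with 2-fold serial dilutions of compound (starting at 1 mg/mL in PBS) and incubated 1 h at 37 °C. After centrifugation, supernatant absorbance read at 540 nm. % hemolysis calculated relative to PBS (0%) and 2% Triton (100%). At least three repeats in duplicate.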

The test system of series [2] is Staphylococcus aureus. Nature of the series: Antibacterial activity against methicillin-resistant Staphylococcus aureus ATCC 33591. The series is classed as functional. Put shortly: (§1)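 Broth microdilution in TSB. Strains were grown 16 h, subcultured 6 h to log phase, then diluted to 10^6 CFU/mL by OD600. Compound came from a 5 mg/mL DMSO stock diluted in TSB and serially diluted, top final concentration 25 μg/mL. MIC was the lowest concentration giving complete growth inhibition. Done ≥3 times in duplicate.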

Series [3] relates to Staphylococcus epidermidis. Nature of the series: Antibacterial activity against methicillin-resistant Staphylococcus epidermidis RP62A. It counts as functional. Put shortly:
as §1

In series [4] the test system is Klebsiella pneumoniae. In words: Antibacterial activity against Klebsiella pneumoniae ATCC 13383. The series is classed as functional. Put shortly: (§2)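 Broth microdilution in TSB. Stocks at 5 mg/mL in DMSO diluted with TSB to 100 μg/mL, then serially diluted; highest test concentration 25 μg/mL. Bacteria grown 16 h, subcultured 6 h to log phase, adjusted to 10^6 CFU/mL by OD600. MIC = lowest concentration giving complete growth inhibition. At least three repeats, each in duplicate.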

In series [5] the test system is Escherichia coli. In words: Antibacterial activity against Escherichia coli ATCC 25922. The series is classed as functional. Put shortly: as §2
The subject of series [6] is Staphylococcus aureus. Nature of the series: Antibacterial activity against methicillin-resistant Staphylococcus aureus ATCC 33591 assessed as ratio of MIC after and before 13 serial passages. The series is classed as functional. Put shortly: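 Serial-passage resistance test. A first MIC was run by TSB broth microdilution. Bacteria from the well after the last clear well were resuspended to about 10^6 CFU/mL for the next MIC. This was repeated for 13 passages.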

A short description of series [7]: Selectivity ratio of HC50 for hemolytic activity against mouse RBC to MIC for methicillin-resistant Staphylococcus aureus. The series is classed as toxicity. The conditions noted are these: mouse red blood cells (erythrocytes). Put shortly:
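Mouse RBCs were washed three times in PBS and diluted in 20 volumes of PBS. They were mixed with compound 2-fold serially diluted from 1 mg/mL in PBS, incubated 1 h at 37 °C, then centrifuged; supernatant read at A540. % hemolysis was calculated against PBS (0%) and 2% Triton (100%). Done ≥3 times in duplicate. HC50 was divided by the MRSA MIC.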

In brackets after ≈: the same amount, converted by molar mass.

Regarding `CCCCCCCC(=O)N[C@@H](CCCCN)CN1CC(=O)N(c2ccc(N3CN(C[C@H](CCCCN)NC(=O)CCCCCCC)CC3=O)cc2)C1`, the HC50 – broadly, the concentration that lyses half of the red blood cells – at 1 h in series [1] is greater than 250 µg/mL. For the same molecule, the MIC in series [2], in series [3], in series [4] and in series [5] was greater than 25 µg/mL in each case.
Turning to `NCCCC(=O)N[C@@H](Cc1ccccc1)CN1CC(=O)N(c2ccc(N3CN(C[C@H](Cc4ccccc4)NC(=O)CCCN)CC3=O)cc2)C1`, the HC50 at 1 h in series [1] is greater than 250 µg/mL. Besides, the MIC in series [2], in series [3], in series [4] and in series [5] was greater than 25 µg/mL in each case.
Consider `CCCCCCCCCCCCCCCC(=O)N[C@@H](CCCCN)CN1CC(=O)N(c2ccc(N3CN(C[C@H](CCCCN)NC(=O)CCCCCCCCCCCCCCC)CC3=O)cc2)C1`, for which, in series [1], the HC50 at 1 h is greater than 250 µg/mL. The MIC in series [2], in series [3], in series [4] and in series [5] was greater than 25 µg/mL throughout.
In turn, `CCCCCCCCCC(=O)N[C@@H](Cc1ccccc1)CN1CC(=O)N(c2ccc(N3CN(C[C@H](Cc4ccccc4)NC(=O)CCCCCCCCC)CC3=O)cc2)C1` had an HC50 at 1 h in series [1] greater than 250 µg/mL. The MIC in series [2], in series [3], in series [4] and in series [5] was greater than 25 µg/mL in each case.
On to `NCCCC[C@@H](CN1CC(=O)N(c2ccc(N3CN(C[C@H](CCCCN)NC(=O)Cc4ccc5ccccc5c4)CC3=O)cc2)C1)NC(=O)Cc1ccc2ccccc2c1`, for which the HC50 at 1 h in series [1] is greater than 250 µg/mL. Moreover, the MIC in series [2], in series [3], in series [4] and in series [5] was greater than 25 µg/mL in each case.
As for `CCn1cc(C(=O)O)c(=O)c2cc(F)c(N3CCNCC3)cc21` [NORFLOXACIN], the Ratio in series [6] is greater than 22.
As to `CCCCCCCCCCCCCC(=O)N[C@@H](CCCCN)CN1CC(=O)N(c2ccc(N3CN(C[C@H](CCCCN)NC(=O)CCCCCCCCCCCCC)CC3=O)cc2)C1`, the HC50 at 1 h in series [1] is greater than 250 µg/mL. The MIC in series [2], in series [3], in series [4] and in series [5] was greater than 25 µg/mL throughout.
Turning to `CCCCCCCCCC(=O)N[C@@H](CCCCN)CNCC(=O)Nc1ccc(NC(=O)CNC[C@H](CCCCN)NC(=O)CCCCCCCCC)cc1`, the HC50 at 1 h in series [1] was greater than 250 µg/mL. Further, the MIC (as a rule, the lowest concentration found to suppress growth) is 2 µg/mL (≈ 2.63 µM) in series [2], 2 µg/mL (≈ 2.63 µM) in series [3], greater than 25 µg/mL in series [4] and greater than 25 µg/mL in series [5]. Moreover, the selectivity ratio in series [7] is greater than 125.
In series [1], `NCCCC[C@@H](CN1CC(=O)N(c2ccc(N3CN(C[C@H](CCCCN)NC(=O)CC45C[C@H]6C[C@@H](C4)C[C@@H](C5)C6)CC3=O)cc2)C1)NC(=O)CC12C[C@H]3C[C@@H](C1)C[C@@H](C2)C3` came in with an HC50 at 1 h greater than 250 µg/mL. Besides, the MIC in series [2], in series [3], in series [4] and in series [5] was greater than 25 µg/mL throughout.
Take `CCCCCCCCCCCC(=O)N[C@@H](CCCCN)CN1CC(=O)N(c2ccc(N3CN(C[C@H](CCCCN)NC(=O)CCCCCCCCCCC)CC3=O)cc2)C1`: in series [1], the HC50 at 1 h was greater than 250 µg/mL. The MIC is 1 µg/mL (≈ 1.19 µM) in series [2], 2 µg/mL (≈ 2.38 µM) in series [3], greater than 25 µg/mL in series [4] and greater than 25 µg/mL in series [5]. Also, the selectivity ratio in series [7] was greater than 250.
In the case of `CCCCCCCCCC(=O)N[C@@H](CCCCNC(=N)N)CN1CC(=O)N(c2ccc(N3CN(C[C@H](CCCCNC(=N)N)NC(=O)CCCCCCCCC)CC3=O)cc2)C1`, in series [1], the HC50 at 1 h was 125 µg/mL. Besides, the MIC in series [2] was 1 µg/mL (≈ 1.15 µM); in series [3], 5 µg/mL (≈ 5.77 µM); in series [4], 5 µg/mL (≈ 5.77 µM); in series [5], greater than 25 µg/mL. The selectivity ratio in series [7] was found to be 125.
In series [1], `N=C(N)NCCCC[C@@H](CN1CC(=O)N(c2ccc(N3CN(C[C@H](CCCCNC(=N)N)NC(=O)CC45C[C@H]6C[C@@H](C4)C[C@@H](C5)C6)CC3=O)cc2)C1)NC(=O)CC12C[C@H]3C[C@@H](C1)C[C@@H](C2)C3` yielded an HC50 at 1 h of 250 µg/mL. For the same molecule, the MIC in series [2] is 1 µg/mL (≈ 1.1 µM); in series [3], 2 µg/mL (≈ 2.19 µM); in series [4], greater than 25 µg/mL; in series [5] it was greater than 25 µg/mL. The selectivity ratio in series [7] was found to be 250.
`CCCCCC(=O)N[C@@H](CCCCN)CN1CC(=O)N(c2ccc(N3CN(C[C@H](CCCCN)NC(=O)CCCCC)CC3=O)cc2)C1`: the HC50 at 1 h in series [1] was greater than 250 µg/mL. Moreover, the MIC in series [2], in series [3], in series [4] and in series [5] was greater than 25 µg/mL each time.
Take `O=C(O)c1cn(C2CC2)c2cc(N3CCNCC3)c(F)cc2c1=O` [CIPROFLOXACIN]: the MIC in series [2] amounted to 0.15 µg/mL (≈ 0.453 µM); in series [3], 0.15 µg/mL (≈ 0.453 µM); in series [4], 0.3 µg/mL (≈ 0.905 µM); in series [5], 0.07 µg/mL (≈ 0.211 µM).
